Source: PubChem BioAssay
sdo1 growth: growth rescue of sdo1-depleted yeast, primary screen, S. cerevisiae, bone marrow failure model; AID 817, 2007; S. cerevisiae sdo1-depleted JHY4D growth rescue, OD600 30 h; active compounds read high; pdr5 snq2 efflux-pump mutant strain; z-score at 10 µM; actives 0.21% (n = 140,000);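 active = z-score above 3 at both the 24 hr and the 30 hr optical density reads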;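 note: z-score against mean and SD of all compound wells on the same plate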
Yeast lifespan up: compounds extending yeast replicative lifespan, primary screen, S. cerevisiae, OD615; inhibition of the nicotinamide effect, % at 10 µM; actives 0.68% (n = 130,000); AID 775, 2007; S. cerevisiae growth with nicotinamide; deaD strain in restrictive glucose medium;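 active = inhibition above a set limit, placed 3 SD over the median of all compounds, cut at about 26% in these data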;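 note: 0% = nicotinamide-treated wells and 100% = cells grown without nicotinamide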
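Assay system: engineered S. cerevisiae DeaD replicative-lifespan strain, galactose-grown log-phase cells; Buffer or medium: CSMM-D glucose medium, restrictive; Probe or stimulus: nicotinamide 1.5 mM; Compound: single dose 10 µM compound, 0.25% DMSO; Schedule: 4 h preincubation then 48 h treatment at 30 °C; Technique: OD615 measurement.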
Yeast growth inh: growth inhibitors of yeast BB579 in restrictive medium, primary screen, yeast lifespan-shortening project, S. cerevisiae; OD615, 48 h; inhibition, % at 10 µM; actives 0.51% (n = 140,000); AID 804, 2007;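 active = inhibition above a set limit, 3 SD over the mean compound inhibition, cut at about 44% in these data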
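System: DeaD yeast strain BB579; buffer or medium: CSMM-D dextrose restrictive medium; technique: OD at 615 nm; schedule: 4 h cell preincubation, 48 h compound exposure, 30 °C humidified; doses: single 10 µM dose; controls: amphotericin B 10 µg/mL, positive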
NCF1 inh: p47phox/p22phox peptide binding inhibitors, primary screen, biochemical, uHTS, NADPH oxidase regulatory subunit; Neutrophil cytosol factor 1 (Homo sapiens), P14598; fluorescence polarization, 2 h; actives 0.53% (n = 220,000); inhibition, % at 24.7 µM;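 active = inhibition above about 30%, limit read from the data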;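 note: 0% = p47phox with labelled peptide and 100% = labelled peptide alone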
Target sequence (P14598 whole entry, looked up): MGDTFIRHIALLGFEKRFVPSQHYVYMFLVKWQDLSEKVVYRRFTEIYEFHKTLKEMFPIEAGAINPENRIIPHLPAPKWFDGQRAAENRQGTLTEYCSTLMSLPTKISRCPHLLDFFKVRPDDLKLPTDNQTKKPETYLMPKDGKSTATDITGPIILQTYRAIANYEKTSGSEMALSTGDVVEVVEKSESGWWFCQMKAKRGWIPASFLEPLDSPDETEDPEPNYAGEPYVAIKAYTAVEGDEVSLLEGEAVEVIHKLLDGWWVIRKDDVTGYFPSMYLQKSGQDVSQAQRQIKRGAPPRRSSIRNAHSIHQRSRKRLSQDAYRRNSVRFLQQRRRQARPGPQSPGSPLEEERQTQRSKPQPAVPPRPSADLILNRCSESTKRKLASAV
TbHK1 inh: Trypanosoma brucei hexokinase 1 inhibitors, primary screen, biochemical, G6PDH-coupled NADH absorbance, MLSCN library; AID 1430, 2008; recombinant TbHK1, G6PDH-coupled NADH A340; actives 0.11% (n = 220,000); inhibition, % at 10 µM;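 active = inhibition of 50% or more in the single-dose primary screen; inactive = inhibition below 50%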
RBBP9 inh: human RBBP9 inhibitors, primary screen, biochemical, fluorescence polarization, FP-Rh probe, HTS. AID 1515, 2009. inhibition, % at 7.94 µM. recombinant RBBP9. actives 0.2% (n = 220,000);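 active = inhibition above the campaign mean of all tested compounds plus 3 SD, cut at about 14% in these data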;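 note: plate controls were DMSO wells with RBBP9 for no effect and wells lacking RBBP9 protein for full effect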
Target sequence (O75884 whole entry, looked up): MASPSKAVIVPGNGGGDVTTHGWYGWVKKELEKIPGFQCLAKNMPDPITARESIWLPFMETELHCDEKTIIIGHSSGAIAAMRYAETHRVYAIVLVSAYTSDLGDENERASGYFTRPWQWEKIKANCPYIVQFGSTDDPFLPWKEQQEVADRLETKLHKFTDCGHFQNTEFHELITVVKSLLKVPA
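Test system: recombinant human RBBP9. Quantity: 2.5 µM RBBP9 dispensing solution, before mixing. Detection: FP readout at 525/598 nm. Reagent: Serine-hydrolase probe FP-Rh, 375 nM pre-mixing. Measure: % inhibition. Control set: DMSO-treated enzyme wells and wells lacking RBBP9. Buffer or medium: Tris-NaCl-Pluronic buffer, pH 8.0. Times: preincubation 30 min plus labeling 45 min at 25 °C.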
* hit, by the source's call; · = not tested or not shown; [ ] = another dose, or the depositor's remark. Hits are enriched below; roughly 1.6% of the tested compounds scored in any of these assays.

SMILES	sdo1 growth	Yeast lifespan up	Yeast growth inh	NCF1 inh	TbHK1 inh	RBBP9 inh
Cc1c(C(=O)NCc2ccccn2)sc2nc(-c3ccc(F)cc3)cn12	0.29	-7	-30	-17	1	4
OCC1CCCN(Cc2cn(Cc3ccccc3)nc2-c2cc3ccccc3o2)C1 (stereo not drawn)	·	·	·	-7	5	-7
O=C1C(=O)c2c(C(=O)c3ccccc3)coc2-c2ccccc21	-2.9	-16	99*	-12	9	-4
Cc1sc2ncn(C(C)C(=O)OC3CCCCC3)c(=O)c2c1C (stereo not drawn)	0	27*	-40	-7	-8	6
COn1c(SC2CCCCC2)nc2ccccc2c1=O	-0.85	46*	-21	-7	1	-6
O=C(O)CCC(=O)N1CCOc2ccc(Cl)cc21	0.9	-11	-26	37*	0	-5
CCCc1nnc(SCC(=O)N2CCCCC2)n1CC1CCCO1 (stereo not drawn)	0.19	-4	-20	-3	2	-9
CC(C)(C)OC(=O)[C@H]1[C@H](c2ccc([N+](=O)[O-])cc2)C2(C(=O)c3ccccc3C2=O)C2c3ccccc3C=NN21 (stereo partly drawn)	0.4	43*	-15	-10	-7	5
CCN(CC)S(=O)(=O)c1ccc(C(=O)/C=C/c2ccc(-c3ccc([N+](=O)[O-])cc3)o2)cc1	·	·	·	-105	-8	1
O=C(/C=C/c1cccc2ccccc12)N1CCOCC1	·	·	·	3	-6	-10
O=C(COC(=O)Cc1ccccc1F)Nc1ccc(F)cc1F	·	·	·	3	-8	-1
CC(C)c1ccc(CN(C(=O)/C=C/c2ccco2)C2CCS(=O)(=O)C2)cc1 (stereo not drawn)	·	·	·	-7	-21	-1
C[C@@H](C(=O)Nc1ccc2ccccc2c1)[C@H]1C[C@]1(C)[C@H](NC(=O)c1cccnc1)c1ccccc1	7.2*	9	-53	-5	-3	0
O=S(=O)(CCSc1ccccn1)c1nc2ccccc2s1	-2.2	60*	0	-15	-7	-3
CCn1nc(NC(=O)c2cccs2)c2cc3ccccc3nc21	·	·	·	-11	-7	4
CC(C)Cc1cc(C(=O)N2CCC(N3CCC(C(=O)N4CCOCC4)CC3)CC2)n[nH]1	·	·	·	-10	8	-4
COC(=O)c1sc2ccccc2c1N	0.51	-14	10	-5	-14	-7
O=C(CSc1nnc(Cc2ccccc2)n1C1CCCCC1)N1CCOCC1	-0.09	-12	-43	98*	0	-6
O=C(COc1cc(O)c2c(=O)cc(-c3ccccc3)oc2c1)c1ccc(F)cc1	-0.83	-5	-10	32*	-9	-3
Cc1ccc(S(=O)(=O)Nc2ccccc2/C=N/c2nc3ccccc3n2C)cc1	-1.1	31*	-35	-18	-12	-8
Cn1c(COc2ccccc2)nnc1SCc1cc(=O)[nH]c2ccccc12	-0.63	44*	-8	-8	-20	1
CCc1ccc(S(=O)(=O)/N=C2\C=CC(=O)c3ccccc32)cc1	·	·	·	6	-3	10
O=C(Nc1ccccc1)NC1CCCCC1	-0.21	42*	-5	-4	-7	-6
c1ccc(CSc2nnc(-c3ccco3)n2Cc2ccco2)cc1	-0.46	-4	-64	-19	10	-10
C/C(=N/NC(=O)CC1N=C(Cc2ccccc2)NNC1=O)c1cccnc1 (stereo not drawn)	·	·	·	2	2	-6
SMILES	sdo1 growth	Yeast lifespan up	Yeast growth inh	NCF1 inh	TbHK1 inh	RBBP9 inh
Cc1cc(C)n2nc(C(=O)NNC(=O)c3ccc(Cl)cc3)nc2n1	·	·	·	36*	-20	6
CCOc1ccc(C(=O)C(CN2CCOCC2)c2ccccc2)cc1 (stereo not drawn)	-2.2	49*	-71	0	-9	-4
Cc1cc(C)c2c(N=NN3CCCCC3)[nH]nc2n1	-0.37	-8	85*	-14	-8	-10
Cc1ccc(C)c(N2CCN(C(=O)CN3C(=O)c4ccccc4C3=O)CC2)c1	-0.82	-20	-14	0	0	-9
COc1ccccc1C(=O)Oc1cc(N)n(S(=O)(=O)c2ccc(C)cc2)n1	0.82	45*	-6	-4	-1	-2
COc1cc(Br)c(CCNC(=O)c2ccco2)cc1OC	·	·	·	0	-4	2
COc1ccc(NC(=O)c2c(NC(=O)CCC(=O)O)sc(-c3ccccc3)c2C)cc1	·	·	·	-5	-4	-2
COc1ccc2c(c1)S/C(=C\C(=O)c1ccncc1)N2C	-2.4	-14	92*	-38	-5	-13
CCOC(=O)CC1=NN(c2ccccc2)C(=O)/C1=C\c1ccc(OC)cc1OC	-0.51	51*	-27	-14	-10	-5
CCOc1ccc(OCC(=O)c2c(O)c3ccccc3oc2=O)cc1	0.3	44*	-10	-9	1	-6
CCCCCC(=O)N1CCN(CCN=CC2=C(O)CC(c3ccc(OC)c(OC)c3)CC2=O)CC1 (stereo not drawn)	-0.02	165*	-24	-6	49	-7
CCCCn1c(Nc2ccccc2)nc2ccccc21	0.96	1	-54	-5	0	-6
Cc1ccc(NC2Sc3ccccc3NC2=O)cc1 (stereo not drawn)	·	·	·	-11	4	-12
Oc1cccc(/C=N/NC(=S)Nc2cccnc2)c1O	-0.53	-1	53*	-8	6	-4
Cn1c(SCc2ccccc2)nnc1-c1ccc2nonc2c1	·	·	·	-4	-9	4
C=CCOc1ccc2cccc(/C=N/NC(=O)c3cc4cc([N+](=O)[O-])ccc4s3)c2c1	-1.2	-8	-30	41*	-4	-13
O=C(NNc1cccc(Cl)n1)c1ccccc1CC[N+](=O)[O-]	·	·	·	-6	0	-2
COc1cc(NC(=O)CSc2nccc(C)n2)c(C(=O)O)cc1OC	-0.25	-2	-27	-12	1	-1
CC(=O)N(CCC1(c2ccc(C)cc2)CCOC(C(C)C)C1)Cc1ccco1 (stereo not drawn)	·	·	·	6	-6	-3
Cc1ccc(-c2nc(N)sc2-c2ccccc2)cc1C	-2.2	-6	79*	2	2	-1
COc1ccc(NC(=O)c2ccc(-n3cccn3)nc2)c(OC)c1	-0.03	-13	-38	-12	-1	-1
O=C(/C=C\c1cccs1)c1c(O)ccc2ccc(=O)oc12	-1.4	27*	-31	-4	-23	-5
O=C(Nc1ccccc1)c1ncoc1-c1ccc(Cl)cc1	·	·	·	-3	3	-4
O=C1CC(=O)N(CCNc2ncc(C(F)(F)F)cc2Cl)C(=O)N1	0.59	-18	-45	-36	6	-9
CCN1CCN(Cc2ccc(NC(=O)c3cc(NC(=O)c4nccnc4N)cc(OC)c3)cc2C(F)(F)F)CC1	·	·	·	-40	3	·
Cc1ncc([N+](=O)[O-])n1CCOC(=O)NC(Nc1ccc(F)cc1)C(Cl)(Cl)Cl (stereo not drawn)	·	·	·	-1	-19	-5
